{
  "source": "ChEMBL document CHEMBL3352286",
  "about": "“Submonomer synthesis of azapeptide ligands of the Insulin Receptor Tyrosine Kinase domain” (Bioorg Med Chem Lett, 2014)",
  "key": {"[1]": {"biological_target": "Insulin receptor (Homo sapiens) (UniProt P06213)", "sequence (P06213 28-758 limits assumed)": "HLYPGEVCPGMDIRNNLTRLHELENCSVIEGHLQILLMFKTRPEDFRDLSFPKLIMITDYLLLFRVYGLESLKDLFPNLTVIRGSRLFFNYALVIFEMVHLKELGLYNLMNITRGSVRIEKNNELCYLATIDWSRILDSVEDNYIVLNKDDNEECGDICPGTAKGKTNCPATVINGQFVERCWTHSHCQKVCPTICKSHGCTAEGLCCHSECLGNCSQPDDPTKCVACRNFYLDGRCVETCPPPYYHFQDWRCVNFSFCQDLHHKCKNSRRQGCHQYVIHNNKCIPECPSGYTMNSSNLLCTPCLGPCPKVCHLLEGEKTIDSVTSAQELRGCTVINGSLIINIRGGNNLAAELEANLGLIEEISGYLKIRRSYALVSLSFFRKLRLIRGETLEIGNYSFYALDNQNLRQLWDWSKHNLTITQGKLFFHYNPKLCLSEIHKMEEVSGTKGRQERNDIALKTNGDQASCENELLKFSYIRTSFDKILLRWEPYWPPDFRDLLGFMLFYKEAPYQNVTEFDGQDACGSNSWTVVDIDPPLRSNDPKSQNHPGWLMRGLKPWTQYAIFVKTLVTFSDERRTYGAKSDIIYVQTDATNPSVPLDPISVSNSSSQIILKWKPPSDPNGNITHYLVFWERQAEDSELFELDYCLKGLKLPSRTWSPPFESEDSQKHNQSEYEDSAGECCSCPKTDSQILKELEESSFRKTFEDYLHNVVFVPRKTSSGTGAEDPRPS", "sequence (P06213 763-1382 limits assumed)": "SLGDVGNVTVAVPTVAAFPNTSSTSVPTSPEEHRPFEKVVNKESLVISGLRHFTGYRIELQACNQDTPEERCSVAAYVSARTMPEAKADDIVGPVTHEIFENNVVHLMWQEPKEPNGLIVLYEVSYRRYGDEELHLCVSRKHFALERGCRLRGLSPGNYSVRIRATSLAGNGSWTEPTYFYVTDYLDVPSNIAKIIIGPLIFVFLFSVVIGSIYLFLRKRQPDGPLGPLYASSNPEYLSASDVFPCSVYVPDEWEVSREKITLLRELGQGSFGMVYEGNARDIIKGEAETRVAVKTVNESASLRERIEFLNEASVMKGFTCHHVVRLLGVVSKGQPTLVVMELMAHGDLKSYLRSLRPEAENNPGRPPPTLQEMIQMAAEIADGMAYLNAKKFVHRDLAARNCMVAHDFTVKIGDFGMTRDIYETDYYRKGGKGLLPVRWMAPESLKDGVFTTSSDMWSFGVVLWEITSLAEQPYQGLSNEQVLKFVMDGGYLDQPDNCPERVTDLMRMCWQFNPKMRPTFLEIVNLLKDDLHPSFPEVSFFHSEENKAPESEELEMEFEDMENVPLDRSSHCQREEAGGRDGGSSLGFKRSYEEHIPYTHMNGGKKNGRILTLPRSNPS", "assay": "Inhibition of human active insulin receptor tyrosine kinase domain (amino acids 1005 to 1310) assessed as reduction in autophosphorylation at 400 uM using 1000 uM ATP and insulin by BCIP/NBT staining based colorimetry and immunoblotting"}, "[2]": {"assay": "Retention time of the compound using 2 to 90% MeOH in H2O with 0.1% FA over 15 mins by RP-LC method", "format": "physicochemical", "details": "0.25 h", "outline": "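Reversed-phase LC with UV detection at 214 nm; gradient of 2–90% MeOH in H2O containing 0.1% formic acid over 15 min; retention time in minutes.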"}, "[3]": {"biological_target": "Insulin receptor (Homo sapiens) (UniProt P06213)", "assay": "Inhibition of human active insulin receptor tyrosine kinase domain (amino acids 1005 to 1310) assessed as residual autophosphorylation level at 400 uM using 1000 uM ATP and insulin by BCIP/NBT staining based colorimetry and immunoblotting", "outline": "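Recombinant IRTK domain (residues 1005–1310), 200 ng/mL, incubated with 1000 µM ATP and peptide ligand in reaction buffer for 20 min at 37 °C, then quenched. Samples were resolved by denaturing 10% Bis-Tris PAGE and transferred to PVDF, which was blocked overnight in 2% BSA/TBST. Blots were probed with anti-phospho-IR/IGF1R (Tyr1158/1162/1163) and an AP-conjugated goat anti-rabbit IgG, and developed colorimetrically with BCIP/NBT.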"}, "[4]": {"biological_target": "Insulin receptor (Homo sapiens) (UniProt P06213)", "assay": "Stimulation of human active insulin receptor tyrosine kinase domain (amino acids 1005 to 1310) assessed as increase in autophosphorylation at 400 uM using 1000 uM ATP and insulin by BCIP/NBT staining based colorimetry and immunoblotting"}, "[5]": {"assay": "Retention time of the compound using 2 to 90% MeCN in H2O with 0.1% FA over 15 mins by RP-LC method", "format": "physicochemical", "details": "0.25 h"}, "[6]": {"biological_target": "Insulin receptor (Homo sapiens) (UniProt P06213)", "assay": "Inhibition of IRTK (unknown origin) assessed as reduction in enzyme phosphorylation at 4 mM"}, "[7]": {"biological_target": "Insulin receptor (Rattus norvegicus) (UniProt P15127)", "sequence (P15127 27-759 limits assumed)": "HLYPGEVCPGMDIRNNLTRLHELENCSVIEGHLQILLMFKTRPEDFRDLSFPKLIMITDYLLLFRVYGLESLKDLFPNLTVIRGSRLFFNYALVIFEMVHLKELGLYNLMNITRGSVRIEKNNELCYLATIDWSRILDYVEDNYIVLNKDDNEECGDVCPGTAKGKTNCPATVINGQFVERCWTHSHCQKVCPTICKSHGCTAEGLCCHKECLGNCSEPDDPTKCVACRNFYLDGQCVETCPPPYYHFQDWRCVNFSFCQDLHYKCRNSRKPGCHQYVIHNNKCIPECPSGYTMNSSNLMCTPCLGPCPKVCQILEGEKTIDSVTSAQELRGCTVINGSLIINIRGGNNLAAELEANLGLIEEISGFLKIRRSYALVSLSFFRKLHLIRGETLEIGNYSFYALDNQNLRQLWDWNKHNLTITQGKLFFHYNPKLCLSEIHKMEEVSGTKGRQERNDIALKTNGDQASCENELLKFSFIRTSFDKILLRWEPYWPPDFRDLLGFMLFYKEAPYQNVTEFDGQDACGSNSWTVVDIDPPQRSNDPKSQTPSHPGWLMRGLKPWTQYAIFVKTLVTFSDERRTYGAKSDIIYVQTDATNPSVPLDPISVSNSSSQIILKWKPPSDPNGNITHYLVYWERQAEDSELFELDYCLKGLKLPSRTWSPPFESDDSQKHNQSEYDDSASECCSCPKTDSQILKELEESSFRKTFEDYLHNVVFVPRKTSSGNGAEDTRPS", "sequence (P15127 764-1383 limits assumed)": "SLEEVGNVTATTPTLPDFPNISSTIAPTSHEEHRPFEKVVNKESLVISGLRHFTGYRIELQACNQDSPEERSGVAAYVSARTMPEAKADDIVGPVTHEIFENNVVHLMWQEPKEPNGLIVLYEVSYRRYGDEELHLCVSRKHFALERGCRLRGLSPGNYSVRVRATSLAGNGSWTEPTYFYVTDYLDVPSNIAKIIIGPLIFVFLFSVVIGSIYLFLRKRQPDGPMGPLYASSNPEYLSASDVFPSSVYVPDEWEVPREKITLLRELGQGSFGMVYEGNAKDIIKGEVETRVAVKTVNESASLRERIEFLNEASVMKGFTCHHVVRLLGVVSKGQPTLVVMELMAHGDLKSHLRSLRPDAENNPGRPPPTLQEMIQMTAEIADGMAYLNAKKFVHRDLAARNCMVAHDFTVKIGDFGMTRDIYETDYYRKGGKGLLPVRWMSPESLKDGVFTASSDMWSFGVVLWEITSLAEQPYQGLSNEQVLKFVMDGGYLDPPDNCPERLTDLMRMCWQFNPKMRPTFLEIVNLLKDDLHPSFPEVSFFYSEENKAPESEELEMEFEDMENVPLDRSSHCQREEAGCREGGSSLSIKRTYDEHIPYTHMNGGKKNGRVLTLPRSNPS", "assay": "Inhibition of rat liver IRTK assessed as reduction in enzyme phosphorylation at 4 mM"}},
  "note": "Starred links: 1 amine or outer side, 2 acyl side, 3 side chain; linkers in the order of their positions; H or OH if unused. Non-standard residues stand in square brackets, D forms with d. Residues, ends and D or L forms follow the SMILES beside them. azaTyr = O=C(N(Cc1ccc(O)cc1)N[*:1])[*:2]; X1 = O=C(N(Cc1ccc(O)c(O)c1)N[*:1])[*:2]; azaPhe = O=C(N(Cc1ccccc1)N[*:1])[*:2]; X3 = CC[C@H](C)N(N[*:1])C(=O)[*:2]; X2 = O=C(O)CCN(N[*:1])C(=O)[*:2]; AzaAla = CN(N[*:1])C(=O)[*:2]; azaGly = NNC(=O)O",
  "data": [
    {"compound": "CC(C)(C)c1cc(C=C(C#N)C#N)cc(Br)c1O", "values": [
      {"measurement": "inhibition", "setting": "[1]", "value": 80, "unit": "%"}
    ]},
    {"compound": "CC[C@H](C)[C@H](NC(=O)[C@H](CC(=O)O)NC(C)=O)C(=O)N[C@@H](Cc1ccc(O)cc1)C(=O)NN(CCC(=O)O)C(=O)N[C@H](C(N)=O)[C@@H](C)O", "note": "(Ac-DIY[X2]T-NH2)", "values": [
      {"measurement": "Retention_time", "setting": "[2]", "value": 9.61, "unit": "min"},
      {"measurement": "Activity", "setting": "[3]", "value": 110, "unit": "%"},
      {"measurement": "Activity", "setting": "[4]", "value": 10, "unit": "%"},
      {"measurement": "Retention_time", "setting": "[5]", "value": 6.41, "unit": "min"}
    ]},
    {"compound": "CC[C@H](C)[C@H](NC(=O)[C@H](CC(=O)O)NC(C)=O)C(=O)NN(Cc1ccc(O)c(O)c1)C(=O)N[C@@H](CCC(=O)O)C(=O)N[C@H](C(N)=O)[C@@H](C)O", "note": "(Ac-DI[X1]ET-NH2)", "values": [
      {"measurement": "Retention_time", "setting": "[2]", "value": 8.9, "unit": "min"},
      {"measurement": "Activity", "setting": "[3]", "value": 128, "unit": "%"},
      {"measurement": "Activity", "setting": "[4]", "value": 30, "unit": "%"},
      {"measurement": "Retention_time", "setting": "[5]", "value": 6.33, "unit": "min"}
    ]},
    {"compound": "CC[C@H](C)[C@H](NC(=O)[C@H](CC(=O)O)NC(C)=O)C(=O)NN(Cc1ccccc1)C(=O)N[C@@H](CCC(=O)O)C(=O)N[C@H](C(N)=O)[C@@H](C)O", "note": "(Ac-DI[azaPhe]ET-NH2)", "values": [
      {"measurement": "Retention_time", "setting": "[2]", "value": 11.76, "unit": "min"},
      {"measurement": "Activity", "setting": "[3]", "value": 67, "unit": "%"},
      {"measurement": "Retention_time", "setting": "[5]", "value": 7.76, "unit": "min"}
    ]},
    {"compound": "CC[C@H](C)[C@H](NC(=O)[C@H](CC(=O)O)NC(C)=O)C(=O)NN(Cc1ccc(O)cc1)C(=O)N[C@@H](CCC(=O)O)C(=O)N[C@H](C(N)=O)[C@@H](C)O", "note": "(Ac-DI[azaTyr]ET-NH2)", "values": [
      {"measurement": "Retention_time", "setting": "[2]", "value": 9.95, "unit": "min"},
      {"measurement": "inhibition", "setting": "[1]", "value": 50, "unit": "%"},
      {"measurement": "Activity", "setting": "[3]", "value": 40, "unit": "%"},
      {"measurement": "Retention_time", "setting": "[5]", "value": 6.68, "unit": "min"}
    ]},
    {"compound": "CC(=O)N[C@@H](CC(=O)O)C(=O)NN(C)C(=O)N[C@@H](Cc1ccc(O)cc1)C(=O)N[C@@H](CCC(=O)O)C(=O)N[C@H](C(N)=O)[C@@H](C)O", "note": "(Ac-D[AzaAla]YET-NH2)", "values": [
      {"measurement": "Retention_time", "setting": "[2]", "value": 7.42, "unit": "min"},
      {"measurement": "Activity", "setting": "[3]", "value": 74, "unit": "%"},
      {"measurement": "Retention_time", "setting": "[5]", "value": 5.26, "unit": "min"}
    ]},
    {"compound": "CC[C@H](C)N(NC(=O)[C@H](CC(=O)O)NC(C)=O)C(=O)N[C@@H](Cc1ccc(O)cc1)C(=O)N[C@@H](CCC(=O)O)C(=O)N[C@H](C(N)=O)[C@@H](C)O", "note": "(Ac-D[X3]YET-NH2)", "values": [
      {"measurement": "Retention_time", "setting": "[2]", "value": 6.97, "unit": "min"},
      {"measurement": "Activity", "setting": "[3]", "value": 73, "unit": "%"},
      {"measurement": "Retention_time", "setting": "[5]", "value": 5.13, "unit": "min"}
    ]},
    {"compound": "CC(=O)N[C@@H](CC(=O)O)C(=O)NNC(=O)N[C@@H](Cc1ccc(O)cc1)C(=O)N[C@@H](CCC(=O)O)C(=O)N[C@H](C(N)=O)[C@@H](C)O", "note": "(Ac-D[azaGly]YET-NH2)", "values": [
      {"measurement": "Retention_time", "setting": "[2]", "value": 6.99, "unit": "min"},
      {"measurement": "Activity", "setting": "[3]", "value": 61, "unit": "%"},
      {"measurement": "Retention_time", "setting": "[5]", "value": 5.04, "unit": "min"}
    ]},
    {"compound": "Ac-DIFET-NH2", "values": [
      {"measurement": "inhibition", "setting": "[6]", "value": 20, "unit": "%"},
      {"measurement": "Activity", "setting": "[3]", "value": 84, "unit": "%"}
    ]},
    {"compound": "Ac-DIYET-NH2", "values": [
      {"measurement": "inhibition", "setting": "[1]", "value": "< 10", "unit": "%"},
      {"measurement": "inhibition", "setting": "[7]", "value": 80, "unit": "%"},
      {"measurement": "Activity", "setting": "[3]", "value": 82, "unit": "%"}
    ]}
  ]
}
